Where “and” joins values, the source holds several entries; their conditions need not be identical. Identical values can stand only once.
Test system: U2OS
Test: Multiplex assay against U2OS
Assay type: toxicity, cell-based
Details: human
Summary of the method: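 Tubulin, mitochondrial-mass and membrane-permeability phenotypes are per cents of healthy-nucleus cells. Cells were gated by CellPathfinder machine learning into Hoechst high-intensity objects or normal cells, normal cells into healthy, pyknosed or fragmented nuclei, and pyknosed cells into mitotic or apoptotic. Before that, live cells stained at seeding with Hoechst33342, BioTracker Green Microtubule Cytoskeleton Dye, MitoTracker Red and Annexin V Alexa Fluor 680 were imaged on a CQ1 microscope at 37°C and 5% CO2 after compound addition.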

[1] = 12 h, 1 µM, compound concentration 1 uM
[2] = 12 h, 10 µM, compound concentration 10 uM
[3] = 24 h, 1 µM, compound concentration 1 uM
[4] = 24 h, 10 µM, compound concentration 10 uM
[5] = 48 h, 1 µM, compound concentration 1 uM
[6] = 48 h, 10 µM, compound concentration 10 uM

Br.CS(=O)(=O)Nc1c(O)ccc2c1CCCC2C1=NCCN1 (stereo unspecified)
Population Apoptotic (%) [1]: 63% and 80%
Population Fragmented Nuclei (%) [1]: 20% and 13%
Population Healthy Nuclei (%) [1]: 75% and 82%
Population Hoechst High Intensity Objects (%) [1]: 2% and 0%
Population Membrane Permeable-Phenotype (%) [1]: 3% and 5%
Population Mitochondria Different-Phenotype (%) [1]: 2% and 1%
Population Mitotic Cells (%) [1]: 36% and 20%
Population Normal (%) [1]: 97% and 100%
Population Pyknosed Nuclei (%) [1]: 3%
Population Tubulin-Different-Phenotype (%) [1]: 2% and 1%
Total Cell Count [1]: 288 and 151
Population Apoptotic (%) [2]: 69% and 100%
Population Fragmented Nuclei (%) [2]: 36% and 22%
Population Healthy Nuclei (%) [2]: 57% and 75%
Population Hoechst High Intensity Objects (%) [2]: 1% and 0%
Population Membrane Permeable-Phenotype (%) [2]: 8% and 6%
Population Mitochondria Different-Phenotype (%) [2]: 0% and 6%
Population Normal (%) [2]: 98% and 100%
Population Pyknosed Nuclei (%) [2]: 6% and 2%
Population Tubulin-Different-Phenotype (%) [2]: 1%
Total Cell Count [2]: 215 and 84
Population Apoptotic (%) [3]: 76% and 92%
Population Fragmented Nuclei (%) [3]: 18% and 14%
Population Healthy Nuclei (%) [3]: 73% and 78%
Population Hoechst High Intensity Objects (%) [3]: 2% and 1%
Population Membrane Permeable-Phenotype (%) [3]: 3% and 7%
Population Mitochondria Different-Phenotype (%) [3]: 2%
Population Normal (%) [3]: 97% and 98%
Population Pyknosed Nuclei (%) [3]: 7%
Population Tubulin-Different-Phenotype (%) [3]: 2% and 4%
Total Cell Count [3]: 341 and 185
Population Apoptotic (%) [4]: 86% and 100%
Population Fragmented Nuclei (%) [4]: 31% and 16%
Population Healthy Nuclei (%) [4]: 62% and 80%
Population Hoechst High Intensity Objects (%) [4]: 2% and 0%
Population Membrane Permeable-Phenotype (%) [4]: 5% and 3%
Population Mitochondria Different-Phenotype (%) [4]: 1% and 4%
Population Mitotic Cells (%) [4]: 13% and 0%
Population Normal (%) [4]: 97% and 100%
Population Pyknosed Nuclei (%) [4]: 6% and 2%
Population Tubulin-Different-Phenotype (%) [4]: 2% and 3%
Total Cell Count [4]: 240 and 103
Population Apoptotic (%) [5]: 74% and 81%
Population Fragmented Nuclei (%) [5]: 14% and 13%
Population Healthy Nuclei (%) [5]: 78% and 76%
Population Hoechst High Intensity Objects (%) [5]: 1%
Population Membrane Permeable-Phenotype (%) [5]: 2% and 5%
Population Mitochondria Different-Phenotype (%) [5]: 2%
Population Mitotic Cells (%) [5]: 25% and 18%
Population Normal (%) [5]: 98%
Population Pyknosed Nuclei (%) [5]: 6% and 10%
Population Tubulin-Different-Phenotype (%) [5]: 2% and 1%
Total Cell Count [5]: 484 and 253
Population Apoptotic (%) [6]: 90% and 100%
Population Fragmented Nuclei (%) [6]: 23% and 17%
Population Healthy Nuclei (%) [6]: 70% and 74%
Population Hoechst High Intensity Objects (%) [6]: 1% and 0%
Population Membrane Permeable-Phenotype (%) [6]: 5% and 3%
Population Mitochondria Different-Phenotype (%) [6]: 1% and 6%
Population Mitotic Cells (%) [6]: 10% and 0%
Population Normal (%) [6]: 98% and 100%
Population Pyknosed Nuclei (%) [6]: 6% and 7%
Population Tubulin-Different-Phenotype (%) [6]: 2%
Total Cell Count [6]: 333 and 152

Cc1sc2c(c1C)C(c1ccc(Cl)cc1)=N[C@H](CC(=O)OC(C)(C)C)c1nnc(C)n1-2
Population Apoptotic (%) [1]: 81% and 71%
Population Fragmented Nuclei (%) [1]: 28% and 16%
Population Healthy Nuclei (%) [1]: 63% and 77%
Population Hoechst High Intensity Objects (%) [1]: 2% and 4%
Population Membrane Permeable-Phenotype (%) [1]: 7%
Population Mitochondria Different-Phenotype (%) [1]: 4% and 2%
Population Mitotic Cells (%) [1]: 18% and 28%
Population Normal (%) [1]: 97% and 95%
Population Pyknosed Nuclei (%) [1]: 8% and 6%
Population Tubulin-Different-Phenotype (%) [1]: 4%
Total Cell Count [1]: 256 and 120
Population Apoptotic (%) [2]: 51% and 90%
Population Fragmented Nuclei (%) [2]: 32% and 22%
Population Healthy Nuclei (%) [2]: 56% and 68%
Population Hoechst High Intensity Objects (%) [2]: 2% and 0%
Population Mitochondria Different-Phenotype (%) [2]: 35% and 24%
Population Normal (%) [2]: 97% and 100%
Population Pyknosed Nuclei (%) [2]: 11% and 8%
Total Cell Count [2]: 240 and 118
Population Apoptotic (%) [3]: 77% and 75%
Population Fragmented Nuclei (%) [3]: 22% and 20%
Population Healthy Nuclei (%) [3]: 69% and 70%
Population Hoechst High Intensity Objects (%) [3]: 0% and 3%
Population Membrane Permeable-Phenotype (%) [3]: 5%
Population Mitochondria Different-Phenotype (%) [3]: 1% and 2%
Population Mitotic Cells (%) [3]: 22% and 25%
Population Normal (%) [3]: 99% and 96%
Population Pyknosed Nuclei (%) [3]: 7% and 8%
Population Tubulin-Different-Phenotype (%) [3]: 1% and 2%
Total Cell Count [3]: 280 and 149
Population Apoptotic (%) [4]: 83% and 76%
Population Fragmented Nuclei (%) [4]: 29% and 24%
Population Healthy Nuclei (%) [4]: 57% and 65%
Population Hoechst High Intensity Objects (%) [4]: 2% and 0%
Population Membrane Permeable-Phenotype (%) [4]: 17% and 7%
Population Mitochondria Different-Phenotype (%) [4]: 17% and 25%
Population Mitotic Cells (%) [4]: 16% and 23%
Population Normal (%) [4]: 97% and 99%
Population Pyknosed Nuclei (%) [4]: 13% and 10%
Population Tubulin-Different-Phenotype (%) [4]: 8% and 3%
Total Cell Count [4]: 280 and 130
Population Apoptotic (%) [5]: 77% and 96%
Population Fragmented Nuclei (%) [5]: 20% and 21%
Population Healthy Nuclei (%) [5]: 72% and 64%
Population Hoechst High Intensity Objects (%) [5]: 1% and 3%
Population Membrane Permeable-Phenotype (%) [5]: 5% and 7%
Population Mitochondria Different-Phenotype (%) [5]: 2% and 7%
Population Normal (%) [5]: 98% and 96%
Population Pyknosed Nuclei (%) [5]: 6% and 14%
Population Tubulin-Different-Phenotype (%) [5]: 2% and 5%
Total Cell Count [5]: 415 and 228
Population Apoptotic (%) [6]: 86% and 89%
Population Fragmented Nuclei (%) [6]: 23% and 20%
Population Healthy Nuclei (%) [6]: 57% and 68%
Population Hoechst High Intensity Objects (%) [6]: 2% and 1%
Population Membrane Permeable-Phenotype (%) [6]: 11%
Population Mitochondria Different-Phenotype (%) [6]: 7% and 8%
Population Mitotic Cells (%) [6]: 13% and 10%
Population Normal (%) [6]: 97% and 98%
Population Pyknosed Nuclei (%) [6]: 18% and 11%
Population Tubulin-Different-Phenotype (%) [6]: 5% and 3%
Total Cell Count [6]: 342 and 174

COc1ccccc1N1CCN(C[C@@H](C(=O)NC(C)(C)C)c2ccccc2)CC1.Cl.Cl
Population Apoptotic (%) [1]: 73% and 66%
Population Fragmented Nuclei (%) [1]: 29% and 14%
Population Healthy Nuclei (%) [1]: 65% and 80%
Population Hoechst High Intensity Objects (%) [1]: 2% and 1%
Population Membrane Permeable-Phenotype (%) [1]: 5% and 7%
Population Mitochondria Different-Phenotype (%) [1]: 3% and 2%
Population Mitotic Cells (%) [1]: 26% and 33%
Population Normal (%) [1]: 97% and 98%
Population Pyknosed Nuclei (%) [1]: 5%
Population Tubulin-Different-Phenotype (%) [1]: 1% and 3%
Total Cell Count [1]: 281 and 114
Population Apoptotic (%) [2]: 46% and 50%
Population Fragmented Nuclei (%) [2]: 35% and 17%
Population Healthy Nuclei (%) [2]: 49% and 66%
Population Hoechst High Intensity Objects (%) [2]: 3% and 0%
Population Membrane Permeable-Phenotype (%) [2]: 41% and 49%
Population Mitochondria Different-Phenotype (%) [2]: 41% and 56%
Population Mitotic Cells (%) [2]: 53% and 50%
Population Normal (%) [2]: 96% and 99%
Population Pyknosed Nuclei (%) [2]: 14% and 15%
Population Tubulin-Different-Phenotype (%) [2]: 41% and 64%
Total Cell Count [2]: 226 and 102
Population Apoptotic (%) [3]: 68% and 80%
Population Fragmented Nuclei (%) [3]: 29% and 16%
Population Healthy Nuclei (%) [3]: 62% and 75%
Population Hoechst High Intensity Objects (%) [3]: 3%
Population Membrane Permeable-Phenotype (%) [3]: 7% and 5%
Population Mitochondria Different-Phenotype (%) [3]: 1% and 6%
Population Mitotic Cells (%) [3]: 32% and 20%
Population Normal (%) [3]: 96%
Population Pyknosed Nuclei (%) [3]: 8%
Population Tubulin-Different-Phenotype (%) [3]: 3% and 2%
Total Cell Count [3]: 320 and 129
Population Apoptotic (%) [4]: 61% and 70%
Population Fragmented Nuclei (%) [4]: 38% and 20%
Population Healthy Nuclei (%) [4]: 42% and 63%
Population Hoechst High Intensity Objects (%) [4]: 5%
Population Membrane Permeable-Phenotype (%) [4]: 20% and 39%
Population Mitochondria Different-Phenotype (%) [4]: 33% and 61%
Population Mitotic Cells (%) [4]: 38% and 29%
Population Normal (%) [4]: 94%
Population Pyknosed Nuclei (%) [4]: 18% and 15%
Population Tubulin-Different-Phenotype (%) [4]: 25% and 52%
Total Cell Count [4]: 235 and 113
Population Apoptotic (%) [5]: 78% and 83%
Population Fragmented Nuclei (%) [5]: 21% and 16%
Population Healthy Nuclei (%) [5]: 66% and 72%
Population Hoechst High Intensity Objects (%) [5]: 2% and 4%
Population Membrane Permeable-Phenotype (%) [5]: 5% and 7%
Population Mitochondria Different-Phenotype (%) [5]: 1% and 2%
Population Mitotic Cells (%) [5]: 22% and 16%
Population Normal (%) [5]: 97% and 95%
Population Pyknosed Nuclei (%) [5]: 11%
Population Tubulin-Different-Phenotype (%) [5]: 1% and 4%
Total Cell Count [5]: 452 and 162
Population Apoptotic (%) [6]: 58% and 96%
Population Fragmented Nuclei (%) [6]: 33% and 18%
Population Healthy Nuclei (%) [6]: 44% and 58%
Population Hoechst High Intensity Objects (%) [6]: 4% and 8%
Population Membrane Permeable-Phenotype (%) [6]: 28% and 43%
Population Mitochondria Different-Phenotype (%) [6]: 30% and 29%
Population Normal (%) [6]: 95% and 91%
Population Pyknosed Nuclei (%) [6]: 21% and 22%
Population Tubulin-Different-Phenotype (%) [6]: 21% and 35%
Total Cell Count [6]: 271 and 121
